Experimental data from ChEMBL document CHEMBL4346667 (Eur J Med Chem, 2019).
Active and inactive are the calls of the source. The rule behind the calls is not given here.

How the values were obtained:
MCF7 [1] = experiment: Cell cycle arrest in human MCF7 cells assessed as accumulation of cells at G2/M phase at 10 uM up to 48 hrs by propidium iodide double staining based flow cytometric analysis; assay type: functional
MCF7 [2] = experiment: Induction of apoptosis in human MCF7 cells at 1 uM after 48 hrs by Annexin V-FITC/propidium iodide staining-based flow cytometric analysis; assay type: functional, cell-based
How it was run: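 Log-phase cells were seeded and treated after adhering, for 48 h in cycles of 6 h on and 6 h off. Cells were stained with annexin V (1 µg/mL) and PI (0.5 µg/mL) in Ca2+-enriched binding buffer for 15 min in the dark at room temperature. 10,000 events were read by flow cytometry (FL1 vs FL2). Apoptosis was the sum of early and late stages. At least three repeats.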

MCF7 [3] = experiment: Antitumor activity against human MCF7 cells xenografted in BALB/c nude mouse assessed as tumor weight at 40 mg/kg administered for a week; assay type: functional
How it was run: (§1)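 Male BALB/c nude mice, 4 weeks old, 15-20 g. Log-phase MCF-7 cells in DMEM, 0.1 mL of 1×10^6 cells/mL, injected subcutaneously into the hind leg. Calipers twice weekly; at about 90 mm3, groups of 5. Vehicle was isotonic saline plus 0.005% DMSO. Injected at 40 mg/kg for a week; tumour volume recorded daily.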

MCF7 [4] = experiment: Antitumor activity against human MCF7 cells xenografted in BALB/c nude mouse assessed as inhibition of tumor growth at 40 mg/kg administered for a week; assay type: functional; how it was run: as §1
MCF7 [5] = experiment: Induction of apoptosis in human MCF7 cells assessed as early apoptotic cells at 1 uM after 6 hrs by Annexin V-FITC/propidium iodide staining-based flow cytometric analysis (reference value: 2%); assay type: functional
How it was run: (§2)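 Log-phase cells seeded in 6-well plates and treated after adhesion; incubated in cycles of 6 h on/6 h off up to 48 h. Collected after PBS washes and trypsin, resuspended in Ca2+-enriched binding buffer. Stained with annexin V (1 µg/mL) plus PI (0.5 µg/mL) 15 min in the dark at room temperature. 10,000 events, FL1 vs FL2. At least three repeats.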

MCF7 [6] = experiment: Induction of apoptosis in human MCF7 cells assessed as late apoptotic cells at 1 uM after 6 hrs by Annexin V-FITC/propidium iodide staining-based flow cytometric analysis (reference value: 4.7%); assay type: functional; how it was run: as §2
MCF7 [7] = experiment: Induction of apoptosis in human MCF7 cells assessed as necrotic cells at 1 uM after 6 hrs by Annexin V-FITC/propidium iodide staining-based flow cytometric analysis (reference value: 0.5%); assay type: functional
MCF7 [8] = experiment: Induction of apoptosis in human MCF7 cells assessed as viable cells at 5 uM after 6 hrs by Annexin V-FITC/propidium iodide staining-based flow cytometric analysis (reference value: 92.8%); assay type: functional; details: MCF7, 6 h, read-out: Activity
MCF7 [9] = experiment: Induction of apoptosis in human MCF7 cells assessed as early apoptotic cells at 10 uM after 6 hrs by Annexin V-FITC/propidium iodide staining-based flow cytometric analysis (reference value: 2%); assay type: functional; how it was run: as §2
MCF7 [10] = experiment: Induction of apoptosis in human MCF7 cells assessed as early apoptotic cells at 25 uM after 6 hrs by Annexin V-FITC/propidium iodide staining-based flow cytometric analysis (reference value: 2%); assay type: functional; how it was run: as §2
MCF7 [11] = experiment: Induction of apoptosis in human MCF7 cells assessed as late apoptotic cells at 50 uM after 6 hrs by Annexin V-FITC/propidium iodide staining-based flow cytometric analysis (reference value: 4.7%); assay type: functional; how it was run: as §2
MCF7 [12] = experiment: Induction of apoptosis in human MCF7 cells assessed as necrotic cells at 50 uM after 6 hrs by Annexin V-FITC/propidium iodide staining-based flow cytometric analysis (reference value: 0.5%); assay type: functional
MCF7 [13] = experiment: Induction of apoptosis in human MCF7 cells assessed as early apoptotic cells at 1 uM after 24 hrs by Annexin V-FITC/propidium iodide staining-based flow cytometric analysis (reference value: 2.1%); assay type: functional; how it was run: as §2
MCF7 [14] = experiment: Induction of apoptosis in human MCF7 cells assessed as late apoptotic cells at 1 uM after 24 hrs by Annexin V-FITC/propidium iodide staining-based flow cytometric analysis (reference value: 5.6%); assay type: functional; how it was run: as §2
MCF7 [15] = experiment: Induction of apoptosis in human MCF7 cells assessed as viable cells at 10 uM after 24 hrs by Annexin V-FITC/propidium iodide staining-based flow cytometric analysis (reference value: 92.1%); assay type: functional; details: MCF7, 24 h, read-out: Activity
MCF7 [16] = experiment: Induction of apoptosis in human MCF7 cells assessed as early apoptotic cells at 10 uM after 24 hrs by Annexin V-FITC/propidium iodide staining-based flow cytometric analysis (reference value: 2.1%); assay type: functional; how it was run: as §2
MCF7 [17] = experiment: Induction of apoptosis in human MCF7 cells assessed as late apoptotic cells at 25 uM after 24 hrs by Annexin V-FITC/propidium iodide staining-based flow cytometric analysis (reference value: 5.6%); assay type: functional; how it was run: as §2
MCF7 [18] = experiment: Induction of apoptosis in human MCF7 cells assessed as necrotic cells at 25 uM after 24 hrs by Annexin V-FITC/propidium iodide staining-based flow cytometric analysis (reference value: 0.2%); assay type: functional
MCF7 [19] = experiment: Induction of apoptosis in human MCF7 cells assessed as late apoptotic cells at 2505 uM after 24 hrs by Annexin V-FITC/propidium iodide staining-based flow cytometric analysis (reference value: 5.6%); assay type: functional; how it was run: as §2
MCF7 [20] = experiment: Induction of apoptosis in human MCF7 cells assessed as necrotic cells at 50 uM after 24 hrs by Annexin V-FITC/propidium iodide staining-based flow cytometric analysis (reference value: 0.2%); assay type: functional
MCF7 [21] = experiment: Induction of apoptosis in human MCF7 cells assessed as late apoptotic cells at 5 uM after 48 hrs by Annexin V-FITC/propidium iodide staining-based flow cytometric analysis (reference value: 2.8%); assay type: functional; how it was run: as §2
MCF7 [22] = experiment: Induction of apoptosis in human MCF7 cells assessed as necrotic cells at 5 uM after 24 hrs by Annexin V-FITC/propidium iodide staining-based flow cytometric analysis (reference value: 0.1%); assay type: functional
MCF7 [23] = experiment: Induction of apoptosis in human MCF7 cells assessed as viable cells at 10 uM after 48 hrs by Annexin V-FITC/propidium iodide staining-based flow cytometric analysis (reference value: 87.9%); assay type: functional; details: MCF7, 48 h, read-out: Activity
MCF7 [24] = experiment: Induction of apoptosis in human MCF7 cells assessed as early apoptotic cells at 10 uM after 48 hrs by Annexin V-FITC/propidium iodide staining-based flow cytometric analysis (reference value: 9.1%); assay type: functional; how it was run: as §2
MCF7 [25] = experiment: Induction of apoptosis in human MCF7 cells assessed as late apoptotic cells at 10 uM after 48 hrs by Annexin V-FITC/propidium iodide staining-based flow cytometric analysis (reference value: 2.8%); assay type: functional; how it was run: as §2
MCF7 [26] = experiment: Induction of apoptosis in human MCF7 cells assessed as necrotic cells at 10 uM after 24 hrs by Annexin V-FITC/propidium iodide staining-based flow cytometric analysis (reference value: 0.1%); assay type: functional
MCF7 [27] = experiment: Induction of apoptosis in human MCF7 cells assessed as viable cells at 25 uM after 48 hrs by Annexin V-FITC/propidium iodide staining-based flow cytometric analysis (reference value: 87.9%); assay type: functional; details: MCF7, 48 h, read-out: Activity
MCF7 [28] = experiment: Induction of apoptosis in human MCF7 cells assessed as late apoptotic cells at 25 uM after 48 hrs by Annexin V-FITC/propidium iodide staining-based flow cytometric analysis (reference value: 2.8%); assay type: functional; how it was run: as §2
MCF7 [29] = experiment: Induction of apoptosis in human MCF7 cells assessed as viable cells at 50 uM after 48 hrs by Annexin V-FITC/propidium iodide staining-based flow cytometric analysis (reference value: 87.9%); assay type: functional; details: MCF7, 48 h, read-out: Activity

`COc1cc([C@@H]2c3cc4c(cc3[C@@H](O[C@@H]3O[C@@H]5CO[C@@H](C)O[C@H]5[C@H](O)[C@H]3O)[C@H]3COC(=O)[C@H]23)OCO4)cc(OC)c1O` [ETOPOSIDE] was tested, and the Activity (MCF7 [1]) was “Active”, the Activity (MCF7 [2]) was “inactive” and the Activity (MCF7 [3]) was 0.834 g. The inhibition in vivo at 40 mg/kg (MCF7 [4]) was 43.2%, the Activity (MCF7 [5]) was 1.6% and the Activity (MCF7 [6]) was 7.1%. The Activity (MCF7 [7]) was 0.5%, the viability at 5 µM (MCF7 [8]) was 89.7% and the Activity (MCF7 [9]) was 2.2%. It also gave an Activity (MCF7 [10]) of 1.9%, an Activity (MCF7 [11]) of 4.6% and an Activity (MCF7 [12]) of 0.8%. It also gave an Activity (MCF7 [13]) of 2.2%, an Activity (MCF7 [14]) of 6.8% and a viability at 10 µM (MCF7 [15]) of 73.9%. For the same compound, the Activity (MCF7 [16]) was 13.8%, the Activity (MCF7 [17]) was 7.7% and the Activity (MCF7 [18]) was 0.8%. It also gave an Activity (MCF7 [19]) of 12.7%, an Activity (MCF7 [20]) of 1% and an Activity (MCF7 [21]) of 15.1%. For the same compound, the Activity (MCF7 [22]) was 1.2%, the viability at 10 µM (MCF7 [23]) was 20.7% and the Activity (MCF7 [24]) was 60.5%. The Activity (MCF7 [25]) was 17.5%, the Activity (MCF7 [26]) was 1.4% and the viability at 25 µM (MCF7 [27]) was 25.7%. It also gave an Activity (MCF7 [28]) of 19.7% and a viability at 50 µM (MCF7 [29]) of 29.8%.
